Measured values: ChEMBL document CHEMBL3259647, “Design, synthesis, and biological evaluation of potent dual agonists of nuclear and membrane bile acid receptors” (J Med Chem, 2014)
pEC50: −log10 of the molar value. Active and inactive are the calls of the source. The rule behind the calls is not given here.

Experiments:
[1] = target: T1, Bile acid receptor (Homo sapiens) (UniProt Q96RI1); test: Antagonist activity at human FXR transfected in human HepG2 cells assessed as supression of CDCA-induced transcriptional activity at 50 uM by beta-galactosidase reporter gene assay; format: cell-based
T1 sequence (whole entry): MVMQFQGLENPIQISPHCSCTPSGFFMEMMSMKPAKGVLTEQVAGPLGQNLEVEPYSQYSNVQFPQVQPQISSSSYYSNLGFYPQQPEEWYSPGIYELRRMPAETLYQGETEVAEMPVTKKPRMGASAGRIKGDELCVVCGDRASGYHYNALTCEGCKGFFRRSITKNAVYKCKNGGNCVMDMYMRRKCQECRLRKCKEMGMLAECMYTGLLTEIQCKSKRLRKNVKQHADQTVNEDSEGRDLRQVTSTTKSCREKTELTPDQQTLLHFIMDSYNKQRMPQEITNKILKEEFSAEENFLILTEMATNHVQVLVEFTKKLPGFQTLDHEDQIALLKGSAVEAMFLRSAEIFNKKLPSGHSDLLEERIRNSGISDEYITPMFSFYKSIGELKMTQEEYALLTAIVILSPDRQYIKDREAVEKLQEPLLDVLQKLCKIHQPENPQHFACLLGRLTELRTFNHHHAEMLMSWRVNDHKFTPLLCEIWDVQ
Method in brief: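 HepG2 cells (MEM with Earle's salts, 10% FBS, 37 °C; 5 × 10⁴ cells/well) transfected with pSG5-FXR, pSG5-RXR, pCMV-βgal and p(hsp27)-TK-LUC IR1 reporter. 24 h post-transfection, treated 18 h with 10 μM CDCA plus 50 μM compound. Luciferase in lysates normalized to β-galactosidase activity. Statistics versus CDCA alone.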

HEK-293T = test: Induction of cAMP production in GP-BAR1-deficient HEK293T cells at 10 uM by cAMP responsive element containing luciferase reporter gene assay; format: functional, cell-based; settings: Homo sapiens
Method in brief: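 Control transfection of HEK-293T with only the pGL4.29 CRE-luciferase and pGL4.70 Renilla vectors, without GP-BAR1. 24 h after transfection, cells exposed 18 h to 10 μM compound. Luciferase normalized to Renilla.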

[2] = target: T2, G-protein coupled bile acid receptor 1 (Homo sapiens) (UniProt Q8TDU6); test: Transactivation of human GP-BAR1 transfected in HEK293T cells assessed as induction of intracellular cAMP production at 10 uM after 18 hrs by cAMP responsive element containing luciferase reporter gene assay; format: functional, cell-based; settings: HEK-293T
T2 sequence (whole entry): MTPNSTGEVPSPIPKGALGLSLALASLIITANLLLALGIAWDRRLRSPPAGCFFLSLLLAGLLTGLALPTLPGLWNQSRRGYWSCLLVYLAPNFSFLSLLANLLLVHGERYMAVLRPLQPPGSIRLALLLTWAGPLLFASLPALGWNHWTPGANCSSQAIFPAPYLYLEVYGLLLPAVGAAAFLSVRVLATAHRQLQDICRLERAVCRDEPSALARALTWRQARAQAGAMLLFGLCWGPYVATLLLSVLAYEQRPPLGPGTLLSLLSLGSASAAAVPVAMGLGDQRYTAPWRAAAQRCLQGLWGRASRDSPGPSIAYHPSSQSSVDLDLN
Method in brief: (§1)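 HEK-293T co-transfected with human GP-BAR1 and a CRE-driven luciferase reporter. Stimulated 24 h post-transfection for 18 h at 10 μM. TLCA 10 μM as receptor-dependent reference; forskolin 10 μM as receptor-independent cAMP control. Luciferase normalized to Renilla; mean ± standard error.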

[3] = target: T3, G-protein coupled bile acid receptor 1 (Mus musculus) (UniProt Q80SS6); test: Agonist activity at GP-BAR1 in mouse GLUTag cells assessed as increase in intracellular cAMP level; format: functional, cell-based
T3 sequence (whole entry): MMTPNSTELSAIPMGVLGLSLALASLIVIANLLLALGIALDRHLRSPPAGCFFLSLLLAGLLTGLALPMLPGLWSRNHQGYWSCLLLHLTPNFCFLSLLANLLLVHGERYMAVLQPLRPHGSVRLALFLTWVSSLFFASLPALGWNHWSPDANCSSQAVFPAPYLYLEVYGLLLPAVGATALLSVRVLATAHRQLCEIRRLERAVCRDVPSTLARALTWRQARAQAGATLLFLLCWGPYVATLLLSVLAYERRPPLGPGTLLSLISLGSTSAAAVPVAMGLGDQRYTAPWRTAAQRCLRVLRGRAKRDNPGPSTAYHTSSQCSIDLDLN
Method in brief: (§2)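 GLUTag enteroendocrine cells measuring intracellular cAMP generation and GLP-1 released into supernatant. Values are the mean ± SE of four to five experiments; significance is versus untreated cells.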

[4] = target: T3, G-protein coupled bile acid receptor 1 (Mus musculus); test: Agonist activity at GP-BAR1 in mouse GLUTag cells assessed as increase in GLP-1 release; format: cell-based; method in brief: as §2
[5] = target: T1, Bile acid receptor (Homo sapiens); test: Transactivation of human FXR transfected in human HepG2 cells at 10 uM by beta-galactosidase reporter gene assay; format: cell-based
Method in brief: (§3)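 HepG2 cells were grown at 37 °C in MEM with Earle's salts and 10% FBS, then plated at 5 × 10⁴ cells/well. They were transfected with pSG5-FXR, pSG5-RXR, pCMV-β-gal and the IR1 reporter p(hsp27)-TK-LUC, and stimulated 18 h starting 24 h post-transfection. Lines 2 and 3 give the test levels. CDCA 10 μM was the positive control. Luciferase was normalized to β-galactosidase.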

[6] = target: T4, Bile acid receptor (Mus musculus) (UniProt Q60641); test: Agonist activity at FXR in mouse primary hepatocytes assessed as upregulation of BESP mRNA expression; format: cell-based; settings: Hepatocyte
T4 sequence (whole entry): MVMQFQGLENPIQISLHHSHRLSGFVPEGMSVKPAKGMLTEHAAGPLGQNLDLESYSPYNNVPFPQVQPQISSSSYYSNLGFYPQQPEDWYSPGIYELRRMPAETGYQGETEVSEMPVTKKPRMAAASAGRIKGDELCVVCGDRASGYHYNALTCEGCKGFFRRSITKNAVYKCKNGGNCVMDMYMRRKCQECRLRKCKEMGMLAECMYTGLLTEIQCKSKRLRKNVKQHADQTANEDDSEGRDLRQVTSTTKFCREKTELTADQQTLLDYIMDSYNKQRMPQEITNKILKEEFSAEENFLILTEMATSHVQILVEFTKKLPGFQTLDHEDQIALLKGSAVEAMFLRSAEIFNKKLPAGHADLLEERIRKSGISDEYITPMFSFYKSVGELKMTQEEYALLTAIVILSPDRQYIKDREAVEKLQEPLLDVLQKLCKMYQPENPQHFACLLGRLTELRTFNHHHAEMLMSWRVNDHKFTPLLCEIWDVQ
Method in brief: (§4)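 Hepatocytes from wild-type or FXR−/− mice were analysed by real-time PCR for BSEP mRNA, as a measure of FXR-dependent target gene induction. Data are the mean SE of four experiments.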

Hepatocyte = test: Upregulation of BESP mRNA expression in mouse primary hepatocytes isolated from FXR deficient mouse; format: functional, cell-based; method in brief: as §4
[7] = target: T1, Bile acid receptor (Homo sapiens); test: Transactivation of human FXR transfected in human HepG2 cells at 1 to 10 uM by beta-galactosidase reporter gene assay; format: cell-based; method in brief: as §3
Bile acid receptor = target: T5, Bile acid receptor (Homo sapiens, UniProt Q96RI1); test: Transactivation of human FXR transfected in human HepG2 cells by beta-galactosidase reporter gene assay; format: cell-based
T5 sequence (Q96RI1 whole entry): T1 sequence (whole entry)
Method in brief: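 FXR/RXR/β-gal/IR1-luciferase transfected HepG2 cells treated with 0.01, 0.1, 1 and 10 μM; CDCA 10 μM positive control. β-gal-normalized luciferase used to calculate EC50.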

[8] = target: T6, G-protein coupled bile acid receptor 1 (Homo sapiens, UniProt Q8TDU6); test: Transactivation of human GP-BAR1 transfected in HEK293T cells assessed as induction of intracellular cAMP production after 18 hrs by cAMP responsive element containing luciferase reporter gene assay; format: functional, cell-based, HEK-293T
T6 sequence (Q8TDU6 whole entry): T2 sequence (whole entry)
Method in brief: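 Concentration–response in GP-BAR1/CRE-luciferase transfected HEK-293T: 0.1, 1 and 10 μM for 18 h, with TLCA 10 μM positive control. Renilla-normalized luciferase used to calculate EC50.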

[9] = target: T1, Bile acid receptor (Homo sapiens); test: Transactivation of human FXR transfected in human HepG2 cells at 10 uM by beta-galactosidase reporter gene assay relative to CDCA; format: cell-based; settings: in the assay text read “luciferase reporter gene assay” for “beta-galactosidase reporter gene assay”
Method in brief: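 HepG2 cells transfected with human FXR, RXR, β-gal and hsp27 IR1-luciferase reporter. 24 h post-transfection, stimulated 18 h at 10 μM, with CDCA 10 μM as positive control. Luciferase RLU divided by β-galactosidase activity; mean ± standard error.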

[10] = target: T2, G-protein coupled bile acid receptor 1 (Homo sapiens); test: Transactivation of human GP-BAR1 transfected in HEK293T cells assessed as induction of intracellular cAMP production at 10 uM after 18 hrs by luciferase reporter gene assay relative to TLCA; format: functional, cell-based; settings: HEK-293T; method in brief: as §1

Structure (SMILES)	Activity [1]	Activity (HEK-293T)	other results
C[C@H](CCCCCOS(=O)(=O)O)[C@H]1CC[C@H]2[C@@H]3[C@H](OS(=O)(=O)O)C[C@@H]4C[C@H](OS(=O)(=O)O)CC[C@]4(C)[C@H]3CC[C@]12C	inactive	inactive	
C=C[C@@]1(C)CC(=O)[C@]2(O)[C@@]3(C)[C@@H](O)CCC(C)(C)[C@@H]3[C@H](O)[C@H](OC(C)=O)[C@@]2(C)O1		Active	
C[C@H](CCC(=O)NCCOS(=O)(=O)O)[C@H]1CC[C@H]2[C@@H]3CC[C@@H]4C[C@H](O)CC[C@]4(C)[C@H]3CC[C@]12C			Activity [2]: Active; Activity [3]: Active; Activity [4]: Active
C[C@H](CCCCCOS(=O)(=O)O)[C@H]1CC[C@H]2[C@@H]3[C@@H](O)C[C@@H]4C[C@H](O)CC[C@]4(C)[C@H]3CC[C@]12C	inactive	inactive	
CC[C@H]1[C@@H](OS(=O)(=O)O)[C@@H]2[C@H](CC[C@]3(C)[C@@H]([C@H](C)CCOS(=O)(=O)O)CC[C@@H]23)[C@@]2(C)CC[C@@H](OS(=O)(=O)O)C[C@@H]12	inactive	inactive	
CC[C@H]1[C@@H](O)[C@@H]2[C@H](CC[C@]3(C)[C@@H]([C@H](C)CCC(=O)O)CC[C@@H]23)[C@@]2(C)CC[C@@H](O)C[C@@H]12		inactive	Activity [5]: Active; Activity [3]: Active; Activity [4]: Active; Activity [6]: Active; Activity (Hepatocyte): inactive
C[C@H](CCCOS(=O)(=O)O)[C@H]1CC[C@H]2[C@@H]3[C@@H](OS(=O)(=O)O)C[C@@H]4C[C@H](OS(=O)(=O)O)CC[C@]4(C)[C@H]3CC[C@]12C	inactive	inactive	
CC[C@H]1[C@@H](OS(=O)(=O)O)[C@@H]2[C@H](CC[C@]3(C)[C@@H]([C@H](C)CCCOS(=O)(=O)O)CC[C@@H]23)[C@@]2(C)CC[C@@H](OS(=O)(=O)O)C[C@@H]12	inactive	inactive	
C[C@H](CCCOS(=O)(=O)O)[C@H]1CC[C@H]2[C@@H]3[C@@H](O)C[C@@H]4C[C@H](OS(=O)(=O)O)CC[C@]4(C)[C@H]3CC[C@]12C	inactive	inactive	
C[C@H](CCCOS(=O)(=O)O)[C@H]1CC[C@H]2[C@@H]3[C@@H](O)C[C@@H]4C[C@H](O)CC[C@]4(C)[C@H]3CC[C@]12C	inactive	inactive	
C[C@H](CCCCCOS(=O)(=O)O)[C@H]1CC[C@H]2[C@@H]3[C@@H](OS(=O)(=O)O)C[C@@H]4C[C@H](OS(=O)(=O)O)CC[C@]4(C)[C@H]3CC[C@]12C	inactive	inactive	
C[C@H](CCCCCOS(=O)(=O)O)[C@H]1CC[C@H]2[C@@H]3[C@H](O)C[C@@H]4C[C@H](O)CC[C@]4(C)[C@H]3CC[C@]12C		inactive	Activity [5]: Active; Activity [2]: Active
CC[C@H]1[C@@H](O)[C@@H]2[C@H](CC[C@]3(C)[C@@H]([C@H](C)CCOS(=O)(=O)O)CC[C@@H]23)[C@@]2(C)CC[C@@H](O)C[C@@H]12		inactive	Activity [7]: Active
C[C@H](CCCCCOS(=O)(=O)O)[C@H]1CC[C@H]2[C@@H]3[C@@H](O)C[C@@H]4C[C@H](OS(=O)(=O)O)CC[C@]4(C)[C@H]3CC[C@]12C	inactive	inactive	
C[C@H](CCCO)[C@H]1CC[C@H]2[C@@H]3[C@@H](O)C[C@@H]4C[C@H](OS(=O)(=O)O)CC[C@]4(C)[C@H]3CC[C@]12C	inactive	inactive	
C[C@H](CCC(=O)O)[C@H]1CC[C@H]2[C@@H]3[C@H](O)C[C@@H]4C[C@H](O)CC[C@]4(C)[C@H]3CC[C@]12C		inactive	
C[C@H](CCCOS(=O)(=O)O)[C@H]1CC[C@H]2[C@@H]3[C@H](O)C[C@@H]4C[C@H](O)CC[C@]4(C)[C@H]3CC[C@]12C	inactive	inactive	
C[C@H](CCCOS(=O)(=O)O)[C@H]1CC[C@H]2[C@@H]3[C@H](OS(=O)(=O)O)C[C@@H]4C[C@H](OS(=O)(=O)O)CC[C@]4(C)[C@H]3CC[C@]12C	inactive	inactive	
CC[C@H]1[C@@H](O)[C@@H]2[C@H](CC[C@]3(C)[C@@H]([C@H](C)CCCOS(=O)(=O)O)CC[C@@H]23)[C@@]2(C)CC[C@@H](O)C[C@@H]12		inactive	pEC50 (Bile acid receptor): 6.00; pEC50 [8]: 6.70; Efficacy [9]: 852%; Efficacy [10]: 112%; Activity [3]: Active; Activity [4]: Active; Activity [6]: Active; Activity (Hepatocyte): inactive
